Legend:
[1] = target: T1, Delta-type opioid receptor (Homo sapiens, UniProt P41143); assay: Agonist activity at human delta opioid receptor expressed in CHOK1 cells by [35S]GTPgammaS binding; assay type: functional, cell-based, CHO-K1
[2] = target: T2, Kappa-type opioid receptor (Homo sapiens, UniProt P41145); assay: Displacement of [3H]enadoline from human kappa opioid receptor expressed in HEK293 cells; assay type: cell-based
[3] = target: T2, Kappa-type opioid receptor; assay: Agonist activity at human kappa opioid receptor expressed in HEK293 cells by [35S]GTPgammaS binding; assay type: functional, cell-based
Mus musculus = assay: Ex vivo receptor occupancy of NOP receptor in ddY mouse brain at 10 mg/kg, po after 1 hr by [3H]N/OFQ binding assay; assay type: functional
In short: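 Male ddY mice (5-6 week), water-deprived 24 h, dosed orally at 10 mg/kg in 0.1% methylcellulose. Brain removed 1 h later; cerebellum and medulla discarded, membranes prepared at 4 °C. Membranes (160 µg protein) incubated with 0.3 nM [3H]N/OFQ, 30 min, 25 °C; filtration read-out. Nonspecific binding with 1 µM N/OFQ. Occupancy is inhibition of specific binding versus vehicle-treated mice, three mice, mean ± SEM.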

[4] = target: T1, Delta-type opioid receptor; assay: Displacement of [3H]DPDPE from human delta opioid receptor expressed in CHOK1 cells; assay type: cell-based, CHO-K1
Mu-type opioid receptor [5] = target: T3, Mu-type opioid receptor (Homo sapiens, UniProt P35372); assay: Agonist activity at human mu opioid receptor expressed in CHOK1 cells by [35S]GTPgammaS binding; assay type: functional, cell-based, CHO-K1
T3 sequence (P35372 whole entry): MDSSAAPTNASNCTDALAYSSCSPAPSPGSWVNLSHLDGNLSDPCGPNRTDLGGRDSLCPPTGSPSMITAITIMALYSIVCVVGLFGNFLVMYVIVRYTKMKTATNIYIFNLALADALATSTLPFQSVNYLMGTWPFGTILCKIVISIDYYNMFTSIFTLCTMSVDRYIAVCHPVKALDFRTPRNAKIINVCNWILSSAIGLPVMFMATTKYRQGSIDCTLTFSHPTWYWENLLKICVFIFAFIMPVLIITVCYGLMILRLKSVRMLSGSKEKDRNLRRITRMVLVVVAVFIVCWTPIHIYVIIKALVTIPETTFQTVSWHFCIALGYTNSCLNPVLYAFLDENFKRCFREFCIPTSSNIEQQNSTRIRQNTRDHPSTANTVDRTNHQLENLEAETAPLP

Mu-type opioid receptor [6] = target: T3, Mu-type opioid receptor; assay: Displacement of [3H]DAMGO from human mu opioid receptor expressed in CHOK1 cells; assay type: cell-based, CHO-K1
[7] = target: T1, Delta-type opioid receptor; assay: Displacement of [3H]DPDPE from human delta opioid receptor expressed in CHOK1 cells at 1 uM; assay type: cell-based; details: CHO-K1
Nociceptin receptor [8] = target: T4, Nociceptin receptor (Homo sapiens, UniProt P41146); assay: Agonist activity at human NOP receptor expressed in HEK293 cells by [35S]GTPgammaS binding; assay type: functional, cell-based
T4 sequence (P41146 whole entry): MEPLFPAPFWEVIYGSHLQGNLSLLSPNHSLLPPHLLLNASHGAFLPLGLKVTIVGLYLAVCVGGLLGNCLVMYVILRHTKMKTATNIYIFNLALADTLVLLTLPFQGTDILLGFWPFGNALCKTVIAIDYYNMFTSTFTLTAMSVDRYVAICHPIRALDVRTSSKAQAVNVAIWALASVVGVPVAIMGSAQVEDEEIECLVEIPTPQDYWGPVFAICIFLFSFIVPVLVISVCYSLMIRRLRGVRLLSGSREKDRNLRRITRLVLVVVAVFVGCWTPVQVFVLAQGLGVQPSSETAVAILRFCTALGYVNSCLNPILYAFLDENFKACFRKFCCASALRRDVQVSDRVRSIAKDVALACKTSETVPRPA

Nociceptin receptor [9] = target: T4, Nociceptin receptor; assay: Displacement of [3H]N/OFQ from human NOP receptor expressed in HEK293 cells; assay type: cell-based

T1 sequence (P41143 whole entry): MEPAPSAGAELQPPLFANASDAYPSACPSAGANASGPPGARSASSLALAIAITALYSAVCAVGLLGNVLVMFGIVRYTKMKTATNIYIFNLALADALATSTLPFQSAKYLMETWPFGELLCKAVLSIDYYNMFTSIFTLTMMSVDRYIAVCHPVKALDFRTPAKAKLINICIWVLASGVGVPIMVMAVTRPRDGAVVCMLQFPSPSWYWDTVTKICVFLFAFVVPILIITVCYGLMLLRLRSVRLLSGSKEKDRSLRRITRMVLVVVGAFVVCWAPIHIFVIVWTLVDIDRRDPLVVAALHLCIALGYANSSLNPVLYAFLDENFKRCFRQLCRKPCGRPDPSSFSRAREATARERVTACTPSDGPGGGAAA
T2 sequence (P41145 whole entry): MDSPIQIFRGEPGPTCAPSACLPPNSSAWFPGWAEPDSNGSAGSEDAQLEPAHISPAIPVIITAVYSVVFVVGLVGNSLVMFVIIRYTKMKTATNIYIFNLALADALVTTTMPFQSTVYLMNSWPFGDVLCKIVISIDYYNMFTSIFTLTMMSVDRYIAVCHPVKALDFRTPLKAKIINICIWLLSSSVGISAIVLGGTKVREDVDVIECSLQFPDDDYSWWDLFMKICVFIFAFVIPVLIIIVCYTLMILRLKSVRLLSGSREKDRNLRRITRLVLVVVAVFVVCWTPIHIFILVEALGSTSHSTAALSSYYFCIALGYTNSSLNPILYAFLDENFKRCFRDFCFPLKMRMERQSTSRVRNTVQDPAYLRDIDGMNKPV

`CC1(N2CCC(n3c([C@@H]4CCCNC4)nc4ccccc43)CC2)CCCCCCC1` was tested, and the EC50 [1] was 4700 nM, the Ki [2] was 23.1 nM and the EC50 [3] was 80 nM. It also gave an Activity (Mus musculus) of 53% and a Ki [4] of over 667 nM.

In the case of `CC1CN(c2nc3ccccc3n2C2CCN(C3(C)CCCCCCC3)CC2)CC(C)N1` (configuration not stated), the EC50 (Mu-type opioid receptor [5]) is reported as 193 nM, the Ki [2] is reported as 15 nM and the Ki (Mu-type opioid receptor [6]) is reported as 21 nM. For the same molecule, the EC50 [3] was 18 nM and the Activity [7] was 29%.

Molecule `CC1(N2CCC(n3c(-c4ccc5cc[nH]c5c4)nc4ccccc43)CC2)CCCCCCC1` has an EC50 (Mu-type opioid receptor [5]) of 8630 nM, a Ki (Mu-type opioid receptor [6]) of 151 nM and an EC50 (Nociceptin receptor [8]) of 13 nM. It also gave a Ki (Nociceptin receptor [9]) of 1.7 nM and an Activity (Mus musculus) of -10%.

Work on `CC1(N2CCC(n3c(-c4cc5ccccc5o4)nc4ccccc43)CC2)CCCCCCC1` yielded an EC50 (Mu-type opioid receptor [5]) of 3670 nM, a Ki (Mu-type opioid receptor [6]) of 102 nM and an EC50 (Nociceptin receptor [8]) of 3.1 nM. The Ki (Nociceptin receptor [9]) was 0.53 nM and the Activity (Mus musculus) was 34%.

`CC1(N2CCC(n3c(-c4cccc(OCCO)c4)nc4ccccc43)CC2)CCCCCCC1` gave an EC50 (Mu-type opioid receptor [5]) of over 393 nM, a Ki [2] of 43 nM and a Ki (Mu-type opioid receptor [6]) of 11 nM. It also gave an EC50 [3] of 48 nM, an EC50 (Nociceptin receptor [8]) of 2.6 nM and a Ki (Nociceptin receptor [9]) of 0.3 nM. The Activity (Mus musculus) was 38% and the Ki [4] was 9.5 nM.

`CC1(N2CCC(n3c(-c4cccc(S(C)(=O)=O)c4)nc4ccccc43)CC2)CCCCCCC1` gave an EC50 (Mu-type opioid receptor [5]) of 288 nM, a Ki (Mu-type opioid receptor [6]) of 6.3 nM and an EC50 (Nociceptin receptor [8]) of 1.6 nM. For the same molecule, the Ki (Nociceptin receptor [9]) was 0.15 nM and the Activity (Mus musculus) was 34%.

`CN1CCC[C@H](c2nc3ccccc3n2C2CCN(C3(C)CCCCCCC3)CC2)C1` was tested, and the EC50 [1] was 389 nM, the EC50 (Mu-type opioid receptor [5]) was 71 nM and the Ki [2] was 10 nM. The Ki (Mu-type opioid receptor [6]) was 11 nM, the EC50 [3] was 13 nM and the EC50 (Nociceptin receptor [8]) was 1.6 nM. For the same molecule, the Ki (Nociceptin receptor [9]) was 0.24 nM and the Ki [4] was 110 nM.

Molecule `CN1CCC[C@@H](c2nc3ccccc3n2C2CCN(C3(C)CCCCCCC3)CC2)C1` has an EC50 [1] of 2190 nM, an EC50 (Mu-type opioid receptor [5]) of 67 nM and a Ki [2] of 25 nM. It also gave a Ki (Mu-type opioid receptor [6]) of 3.7 nM, an EC50 [3] of 70 nM and an EC50 (Nociceptin receptor [8]) of 1.4 nM. The Ki (Nociceptin receptor [9]) was 0.2 nM, the Activity (Mus musculus) was 61% and the Ki [4] was over 500 nM.

For `CC1(N2CCC(n3c(-c4ccc(F)c(Cl)c4)nc4ccccc43)CC2)CCCCCCC1`, the EC50 (Mu-type opioid receptor [5]) was 759 nM, the Ki (Mu-type opioid receptor [6]) was 45 nM and the Activity (Mus musculus) was 31%.

For `CC1(N2CCC(n3c(-c4cccc(CN)c4)nc4ccccc43)CC2)CCCCCCC1`, the EC50 (Mu-type opioid receptor [5]) was 340 nM, the Ki [2] was 72 nM and the Ki (Mu-type opioid receptor [6]) was 20 nM. For the same molecule, the EC50 [3] was 154 nM, the Activity (Mus musculus) was 30% and the Ki [4] was 140 nM.

`CC1(N2CCC(n3c(-c4cccc(C(F)(F)F)c4)nc4ccccc43)CC2)CCCCCCC1` was tested, and the EC50 (Mu-type opioid receptor [5]) was 10000 nM, the Ki [2] was 352 nM and the Ki (Mu-type opioid receptor [6]) was 65 nM. The EC50 [3] was 1580 nM, the EC50 (Nociceptin receptor [8]) was 5.7 nM and the Ki (Nociceptin receptor [9]) was 0.63 nM. It also gave an Activity (Mus musculus) of 3.2% and a Ki [4] of 58 nM.

Molecule `CC1(N2CCC(n3c([C@H]4CCCNC4)nc4ccccc43)CC2)CCCCCCC1` has an EC50 [1] of 514 nM, a Ki [2] of 9.2 nM and an EC50 [3] of 8.4 nM. The Ki [4] was 168 nM.

In the case of `CC1(N2CCC(n3cnc4ccccc43)CC2)CCCCCCC1`, the Ki (Mu-type opioid receptor [6]) is reported as 11 nM.

Source: ChEMBL document CHEMBL1143349, “Novel non-peptide nociceptin/orphanin FQ receptor agonist, 1-[1-(1-Methylcyclooctyl)-4-piperidinyl]-2-[(3R)-3-piperidinyl]-1H-benzimidazole: design, synthesis, and structure-activity relationship of oral receptor occupancy in the brain for orally potent antianxiety drug” (J Med Chem, 2009)
